# In ChEMBL document CHEMBL4196056, “Zirconium catalyzed synthesis of 2-arylidene Indan-1,3-diones and evaluation of their inhibitory activity against NS2B-NS3 WNV protease” (Eur J Med Chem, 2018):
# The source made the active and inactive calls. The calls are words filed in the database; no cut-off is given here.
# Test system: not listed separately
# Assay: (§1) Inhibition of recombinant West Nile virus NS2B-NS3 protease using pERTKR-AMC as substrate preincubated for 30 mins followed by substrate addition by fluorescence assay
# Details: not given
# How it was run: (§2)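 Same protease format (1 ng µL-1 enzyme, Tris/30% glycerol pH 9.5, 30 min preincubation at 21-22 °C, pERTKR-AMC, ex 360/em 460 nm). Eight inhibitor concentrations spanning 66-0.5 µmol L-1 were tested, with reads every 30 s for 5 min. Triplicate wells in three independent experiments; IC50 from four-parameter nonlinear regression (Hill slope).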
row,IC50 [µM],Compound
1,3,O=C1C(=Cc2ccc(O)c(O)c2)C(=O)c2ccccc21
2,11,O=C1C(=Cc2ccc(O)cc2)C(=O)c2ccccc21

# Test system: West Nile virus
# Assay: as §1
# Details: not given
# How it was run: as §2
row,inhibition,Compound
1,Dose-dependent effect,O=C1C(=Cc2ccc(O)c(O)c2)C(=O)c2ccccc21
2,Dose-dependent effect,O=C1C(=Cc2ccc(O)cc2)C(=O)c2ccccc21

# Test system: West Nile virus
# Assay: Inhibition of recombinant West Nile virus NS2B-NS3 protease at 16 umol/L using pERTKR-AMC as substrate preincubated for 30 mins followed by substrate addition by fluorescence assay
# Details: not given
# How it was run: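 Single-point screen of purified, pre-activated recombinant WNV NS2B-NS3 at 1 ng µL-1 final, in 50 mmol L-1 Tris with 30% glycerol, pH 9.5, and 1% DMSO final. Enzyme and compound (16 µmol L-1 final) were held 30 min at 21-22 °C before pERTKR-AMC was added. Fluorescence (ex 360/em 460 nm) was read continuously, with buffer/DMSO as negative control. Triplicate wells in three independent experiments; one-way ANOVA.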
row,Compound,inhibition
1,O=C1C(=Cc2ccccc2)C(=O)c2ccccc21,inactive
2,COc1ccc(C=C2C(=O)c3ccccc3C2=O)cc1,inactive
3,O=C1C(=Cc2ccc([N+](=O)[O-])cc2)C(=O)c2ccccc21,inactive
4,COc1ccc(C=C2C(=O)c3ccccc3C2=O)cc1OC,inactive
5,O=C1C(=Cc2ccco2)C(=O)c2ccccc21,inactive
6,O=C1C(=Cc2ccc(F)cc2)C(=O)c2ccccc21,inactive
7,O=C1C(=Cc2ccc3c(c2)OCO3)C(=O)c2ccccc21,inactive
8,COc1cc(C=C2C(=O)c3ccccc3C2=O)ccc1O,Active
9,COc1ccc(C=C2C(=O)c3ccccc3C2=O)cc1O,Active

# Next, values leading:
row,inhibition,Compound
1,100%,O=C1C(=Cc2ccc(O)c(O)c2)C(=O)c2ccccc21
2,inactive,COc1cc(C=C2C(=O)c3ccccc3C2=O)cc(OC)c1OC
3,inactive,O=C1C(=Cc2ccc(Br)cc2)C(=O)c2ccccc21
4,Active,COc1cc(C=C2C(=O)c3ccccc3C2=O)cc(OC)c1O
5,inactive,N#Cc1ccc(C=C2C(=O)c3ccccc3C2=O)cc1
6,inactive,CN(C)c1ccc(C=C2C(=O)c3ccccc3C2=O)cc1
7,41%,O=C1C(=Cc2ccc(O)cc2)C(=O)c2ccccc21

# Test system: not listed separately
# Assay: Non-competitive inhibition of recombinant West Nile virus NS2B-NS3 protease using pERTKR-AMC as substrate preincubated for 30 mins followed by substrate addition by Lineweaver-Burk plot analysis
# Details: not given
# How it was run: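 Kinetic series with WNV protease at 37.04 nmol L-1 (1 ng µL-1), inhibitor at 2, 4 and 8 µmol L-1, and pERTKR-AMC at five levels ([…] as printed). Fluorescence was read every 30 s in triplicate wells, and velocities (RFU/min) were computed for each substrate/inhibitor pair. Ki came from nonlinear enzyme-kinetics regression.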
row,Compound,Ki [µM]
1,O=C1C(=Cc2ccc(O)c(O)c2)C(=O)c2ccccc21,1.25
2,O=C1C(=Cc2ccc(O)cc2)C(=O)c2ccccc21,12.3

# Test system: not listed separately
# Assay: Cytotoxicity against African green monkey Vero cells after 24 hrs by MTT assay
# Assay type: cell-based
# Details: chlorocebus sabaeus
# How it was run: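 Vero cells (5 x 10^4/well) were exposed for 24 h at 37 °C to eight concentrations (4-1000 µmol L-1) in MEM with 2% FBS and 1% DMSO. MTT was added for 4 h, formazan was dissolved in DMSO, and absorbance was read at 550 nm. CC50 was derived by curve fitting.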
row,Compound,CC50 at 24 h [µM]
1,O=C1C(=Cc2ccc(O)c(O)c2)C(=O)c2ccccc21,268
2,O=C1C(=Cc2ccc(O)cc2)C(=O)c2ccccc21,89.7

# Test system: dengue virus type 1
# Assay: Antiviral activity against Dengue virus 1 infected in African green monkey Vero cells assessed as decrease in viral infection preincubated for 1 hr followed by cell addition and subsequent incubation for 1 hr and measured after 5 to 6 days by crystal violet staining-based assay
# Assay type: functional, organism-based
# Details: not given
# How it was run: (§3)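 Virucidal plaque-reduction format. Virus suspension (50-100 PFU) was mixed 1:1 with compound at 3, 6, 12, 25, 50 or 100 µmol L-1 and held 1 h at 37 °C. The mixture went onto Vero monolayers (8 x 10^5 cells/well) for 1 h adsorption with shaking, then a 3% CMC overlay in 2x DMEM with 2% FBS for 5-6 days. Cells were formaldehyde-fixed and crystal violet-stained, plaques were counted, and EC50 came from nonlinear regression.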
row,EC50 [µM],Compound
1,7.97,O=C1C(=Cc2ccc(O)c(O)c2)C(=O)c2ccccc21
2,46.6,O=C1C(=Cc2ccc(O)cc2)C(=O)c2ccccc21

# Test system: dengue virus type 2
# Assay: Antiviral activity against Dengue virus 2 infected in African green monkey Vero cells assessed as decrease in viral infection preincubated for 1 hr followed by cell addition and subsequent incubation for 1 hr and measured after 5 to 6 days by crystal violet staining-based assay
# Assay type: functional, organism-based
# Details: not given
# How it was run: as §3
row,EC50 [µM],Compound
1,20.4,O=C1C(=Cc2ccc(O)c(O)c2)C(=O)c2ccccc21
2,39.2,O=C1C(=Cc2ccc(O)cc2)C(=O)c2ccccc21

# Test system: dengue virus type 3
# Assay: Antiviral activity against Dengue virus 3 infected in African green monkey Vero cells assessed as decrease in viral infection preincubated for 1 hr followed by cell addition and subsequent incubation for 1 hr and measured after 5 to 6 days by crystal violet staining-based assay
# Assay type: functional, organism-based
# Details: not given
# How it was run: as §3
row,EC50 [µM],Compound
1,1.82,O=C1C(=Cc2ccc(O)c(O)c2)C(=O)c2ccccc21
2,21,O=C1C(=Cc2ccc(O)cc2)C(=O)c2ccccc21

# Test system: dengue virus type 4
# Assay: Antiviral activity against Dengue virus 4 infected in African green monkey Vero cells assessed as decrease in viral infection preincubated for 1 hr followed by cell addition and subsequent incubation for 1 hr and measured after 5 to 6 days by crystal violet staining-based assay
# Assay type: functional, organism-based
# Details: not given
# How it was run: as §3
row,EC50 [µM],Compound
1,29.9,O=C1C(=Cc2ccc(O)c(O)c2)C(=O)c2ccccc21
2,55.9,O=C1C(=Cc2ccc(O)cc2)C(=O)c2ccccc21

# Test system: not listed separately
# Assay: Selectivity index, ratio of CC50 for African green monkey Vero cells to EC50 for Dengue virus 1 infected in African green monkey Vero cells
# Assay type: toxicity
# Details: Vero cells infected with Dengue virus 1, read-out: Ratio CC50/EC50
# How it was run: (§4)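 Selectivity index calculated as CC50 from the 24 h Vero MTT assay divided by EC50 from the virucidal plaque-reduction assay for each DENV serotype.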
row,Compound,selectivity ratio
1,O=C1C(=Cc2ccc(O)c(O)c2)C(=O)c2ccccc21,34
2,O=C1C(=Cc2ccc(O)cc2)C(=O)c2ccccc21,2

# Test system: not listed separately
# Assay: Selectivity index, ratio of CC50 for African green monkey Vero cells to EC50 for Dengue virus 2 infected in African green monkey Vero cells
# Assay type: toxicity
# Details: Vero cells infected with Dengue virus 2, read-out: Ratio CC50/EC50
# How it was run: as §4
row,Compound,selectivity ratio
1,O=C1C(=Cc2ccc(O)c(O)c2)C(=O)c2ccccc21,13
2,O=C1C(=Cc2ccc(O)cc2)C(=O)c2ccccc21,2

# Test system: not listed separately
# Assay: Selectivity index, ratio of CC50 for African green monkey Vero cells to EC50 for Dengue virus 3 infected in African green monkey Vero cells
# Assay type: toxicity
# Details: Vero cells infected with Dengue virus 3, read-out: Ratio CC50/EC50
# How it was run: as §4
row,Compound,selectivity ratio
1,O=C1C(=Cc2ccc(O)c(O)c2)C(=O)c2ccccc21,147
2,O=C1C(=Cc2ccc(O)cc2)C(=O)c2ccccc21,4

# Test system: not listed separately
# Assay: Selectivity index, ratio of CC50 for African green monkey Vero cells to EC50 for Dengue virus 4 infected in African green monkey Vero cells
# Assay type: toxicity
# Details: Vero cells infected with Dengue virus 4, read-out: Ratio CC50/EC50
# How it was run: as §4
row,Compound,selectivity ratio
1,O=C1C(=Cc2ccc(O)c(O)c2)C(=O)c2ccccc21,9
2,O=C1C(=Cc2ccc(O)cc2)C(=O)c2ccccc21,2
